Laboratory results reported in ChEMBL document CHEMBL1132415, “Domain-structured N1,N2-derivatized hydrazines as inhibitors of ribonucleoside diphosphate reductase: redox-cycling considerations” (J Med Chem, 1999).

Legend:
[1] = Activity against metalloenzyme Ribonucleoside diphosphate reductase was evaluated from a subcutaneously growing murine tumor (sarcoma 180) implanted in B6D2F3 male mice at 0.002 conc
How it was run: (§1)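 RdR from excised subcutaneous sarcoma 180 tumors in male B6D2F3 mice; chelators supplied in DMF. Enzyme-started at 37 °C, stopped by boiling at 0, 10, 20 min. Cytidine/deoxycytidine separated by cellulose TLC, radioactivity scanned. Protein by BSA-standard method.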

[2] = Activity against metalloenzyme Ribonucleoside diphosphate reductase was evaluated from a subcutaneously growing murine tumor (sarcoma 180) implanted in B6D2F3 male mice at 0.0002 conc; how it was run: as §1
[3] = Activity against metalloenzyme Ribonucleoside diphosphate reductase was evaluated from a subcutaneously growing murine tumor (sarcoma 180) implanted in B6D2F3 male mice at 0.02 conc; how it was run: as §1
[4] = Inhibition of metalloenzyme Ribonucleoside diphosphate reductase.; set-up: concentration or dose not given beside the values; details: concentration not given here; how it was run: as §1
[5] = (§2) Activity against metalloenzyme Ribonucleoside diphosphate reductase was evaluated from a subcutaneously growing murine tumor (sarcoma 180) implanted in B6D2F3 male mice at 0.01 conc; how it was run: as §1
[6] = Activity against metalloenzyme Ribonucleoside diphosphate reductase was evaluated from a subcutaneously growing murine tumor (sarcoma 180) implanted in B6D2F3 male mice at 1.0 conc; how it was run: as §1
[7] = as §2; how it was run: as §1; remark: listed apart in the source
[8] = Activity against metalloenzyme Ribonucleoside diphosphate reductase was evaluated from a subcutaneously growing murine tumor (sarcoma 180) implanted in B6D2F3 male mice at 0.033 conc; how it was run: as §1
[9] = Activity against metalloenzyme Ribonucleoside diphosphate reductase was evaluated from a subcutaneously growing murine tumor (sarcoma 180) implanted in B6D2F3 male mice at 0.0033 conc; how it was run: as §1
[10] = Activity against metalloenzyme Ribonucleoside diphosphate reductase was evaluated from a subcutaneously growing murine tumor (sarcoma 180) implanted in B6D2F3 male mice at 0.00033 conc; how it was run: as §1
[11] = (§3) Activity against metalloenzyme Ribonucleoside diphosphate reductase was evaluated from a subcutaneously growing murine tumor (sarcoma 180) implanted in B6D2F3 male mice, in reference to hydroxy-urea at 0.1 conc
[12] = (§4) Activity against metalloenzyme Ribonucleoside diphosphate reductase was evaluated from a subcutaneously growing murine tumor (sarcoma 180) implanted in B6D2F3 male mice at 0.1 conc; how it was run: as §1
[13] = Activity against metalloenzyme Ribonucleoside diphosphate reductase was evaluated from a subcutaneously growing murine tumor (sarcoma 180) implanted in B6D2F3 male mice, in reference to hydroxy-urea at 0.007 conc
[14] = Activity against metalloenzyme Ribonucleoside diphosphate reductase was evaluated from a subcutaneously growing murine tumor (sarcoma 180) implanted in B6D2F3 male mice at 0.027 conc; how it was run: as §1
[15] = as §4; how it was run: as §1; remark: listed apart in the source
[16] = as §3; remark: listed apart in the source
[17] = Activity against metalloenzyme Ribonucleoside diphosphate reductase was evaluated from a subcutaneously growing murine tumor (sarcoma 180) implanted in B6D2F3 male mice, in reference to hydroxy-urea at 0.033 conc

Row | Molecule | inhibition [4] | inhibition [5] | inhibition [6] | further results
1 | CCOC(=O)C[n+]1ccc(C(=O)N/N=C/c2cc(Cl)ccc2O)cc1 | 81% |  |  | inhibition [1]: 10%; inhibition [2]: 18%; inhibition [3]: 77%
2 | Cc1ncc(CO)c(/C=N/NC(=O)c2cc[n+](C)cc2)c1O |  | 0% |  | 
3 | Cc1ncc(CO)c(/C=N/Nc2ncc(Cl)cc2Cl)c1O | 72% | 79% | 83% | inhibition [7]: 78%
4 | Cc1cc(O)nc(N/N=C/c2c(CO)cnc(C)c2O)n1 | 15% |  | 0% | 
5 | Cc1c(O)c(/C=N/N=c2\ccccn2C)c(CO)c[n+]1C | 81% | 0% |  | 
6 | Oc1c(Cl)cc(Cl)cc1/C=N/Nc1ccccn1 | 82% |  |  | inhibition [8]: 65%; inhibition [9]: 34%; inhibition [10]: 12%
7 | Copper(II)-Chelate of 1-[Pyridoxylidene]-2-[2'-pyrimidyl]-hydrazine Sulfate | 73% |  | 86% | inhibition [11]: 37%; inhibition [7]: 38%; inhibition [12]: 78%
8 | 1:2 Copper(II):1-[5'-Bromosalicylidene]-2-[N-(ethoxy-carbonylmethyl)isonicotinoyl]hydrazine Sulfate Complex | 72% | 35% | 71% | inhibition [12]: 64%
9 | Cc1ncc(CO)c(/C=N/CC/N=C/c2c(CO)cnc(C)c2O)c1O |  |  |  | inhibition [7]: 0%
10 | Cc1ncc(CO)c(/C=N/Nc2ccccn2)c1O |  | 72% |  | inhibition [13]: 15%
11 | Cc1ncc(CO)c(/C=N/NC(=O)c2ccnc3ccccc23)c1O | 81% |  |  | inhibition [14]: 63%; inhibition [2]: 11%
12 | Cc1ncc(CO)c(/C=N/Nc2ncccn2)c1O | 78% |  | 78% | 
13 | Cc1ncc(CO)c(/C=N/Nc2[nH]cnc3ncnc2-3)c1O | 81% |  |  | inhibition [8]: 72%; inhibition [9]: 21%; inhibition [10]: 18%
14 | Copper(II) Chelate of 1-[Pyridoxylidene]-2-[3',5'-chloro-2'-pyridyl]hydrazine Sulfate | 81% |  | 85% | inhibition [7]: 37%; inhibition [12]: 83%
15 | 1:2 Copper(II):1-[5'-Bromosalicylidene]-2-[isonicotinoyl]-hydrazine Formate Complex | 73% | 22% | 59% | inhibition [12]: 28%
16 | Cc1ncc(CO)c(/C=N/Nc2nc(Cl)c(Cl)c(Cl)c2Cl)c1O | 72% | 25% | 43% | inhibition [15]: 18%
17 | Cc1c(O)c(/C=N/NC(=O)c2cc[n+](C)cc2)c(CO)c[n+]1C |  | 0% |  | 
18 | CC(=O)OCc1cnc(C)c(O)c1/C=N/Nc1ncccn1 |  |  |  | inhibition [7]: 30%
19 | CC(=O)OCc1cnc(C)c(OC(C)=O)c1/C=N/Nc1ccccn1 |  |  |  | inhibition [11]: 37%; inhibition [15]: 68%; inhibition [7]: 31%; inhibition [12]: 68%; inhibition [16]: 37%
20 | CCOC(=O)C[n+]1ccc(C(=O)N/N=C/c2cc(Br)ccc2O)cc1 | 81% | 0% |  | 
21 | CC(=O)OCc1cnc(C)c(OC(C)=O)c1/C=N/Nc1ncccn1 | 73% | 24% | 79% | inhibition [15]: 43%; inhibition [16]: 37%
22 | C[n+]1ccc(C(=O)N/N=C/c2cc(Cl)cc(Cl)c2O)cc1 |  | 0% |  | 
23 | COc1ccc(COC(=O)N/N=C/c2c(CO)cnc(C)c2O)cc1 |  | 0% |  | 
24 | CCOC(=O)C[n+]1cc(CO)c(/C=N/Nc2ccccn2)c(O)c1C | 15% |  |  | 
25 | Copper(II) Chelate of 1-[Pyridoxylidene]-2-[5'-chloro-2'-pyridyl]hydrazine Sulfate | 81% |  | 82% | inhibition [7]: 27%; inhibition [12]: 65%
26 | C[n+]1ccccc1N/N=C/c1cc(Cl)cc(Cl)c1O |  |  |  | inhibition [8]: 58%; inhibition [17]: 82%; inhibition [9]: 34%; inhibition [10]: 8%
27 | Oc1ccc(Br)cc1/C=N/Nc1ccccn1 |  | 0% |  | 
28 | Cc1c(O)c(/C=N/Nc2ncccn2)c(CO)c[n+]1C | 15% |  |  | 
29 | Cc1ncc(CO)c(/C=N/Nc2nnc(N/N=C/c3c(CO)cnc(C)c3O)c3ccccc23)c1O |  |  |  | inhibition [7]: 0%
30 | CCOC(=O)C[n+]1cc(CO)c(/C=N/Nc2ncccn2)c(O)c1C | 72% | 79% | 79% | inhibition [12]: 76%
